Assay outcomes from PubChem BioAssay.
ROMK mod = ROMK potassium channel modulators, primary screen, cell-based, thallium flux, MLSMR library; B-score at 10 µM; Tet-inducible ROMK, thallium flux fluorescence; actives lie on both sides; 2% of 130,000 active; AID 1918, 2009;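 active means signal ratio slope over the read window, or its plate-corrected B-score, at least 3 SD from the plate mean, either direction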;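 further: B-score of the F/F0 ratio slope over 7 to 12 s after thallium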
Target sequence (P48048 whole entry, looked up): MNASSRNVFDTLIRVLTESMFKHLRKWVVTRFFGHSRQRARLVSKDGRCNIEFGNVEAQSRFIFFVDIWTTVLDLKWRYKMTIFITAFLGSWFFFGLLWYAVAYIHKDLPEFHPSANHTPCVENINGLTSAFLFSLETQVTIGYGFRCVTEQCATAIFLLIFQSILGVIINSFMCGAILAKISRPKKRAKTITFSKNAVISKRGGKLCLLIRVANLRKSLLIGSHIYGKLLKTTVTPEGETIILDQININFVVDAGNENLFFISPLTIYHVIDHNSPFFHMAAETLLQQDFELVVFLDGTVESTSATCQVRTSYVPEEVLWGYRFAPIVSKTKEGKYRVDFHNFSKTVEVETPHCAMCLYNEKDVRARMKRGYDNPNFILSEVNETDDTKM
Pf gametocyte = late stage P. falciparum gametocyte viability inhibitors, primary screen, ATP luminescence, HTS; P. falciparum stage V gametocytes, 24 h; inhibition, % at 10.9 µM; 0.065% of 150,000 active; AID 743093, 2013;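 active means inhibition above the mean plus 3 SD of compounds within the control limits, set per campaign, cut at about 38% in these data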;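 further: 0% = DMSO wells and 100% = medium only without gametocytes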
Calb biofilm kill = clotrimazole potentiators killing C. albicans biofilm, primary screen, 4-compound mixtures. C. albicans biofilm persisters + clotrimazole, fluorescence viability; primary screen in compound mixtures of four per well. inhibition, % at 7.6 µM. 0.02% of 120,000 active;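 active means inhibition above 30.3% in the primary screen of four-compound pools, then above 30% when the compound was retested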;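 further: compounds exposed to preformed 24 h biofilms for 48 h; 0% = untreated biofilm control and 100% = clotrimazole plus chlorhexidine kill blank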
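Probe or stimulus – Clotrimazole 50 µg/mL co-treatment · System – C. albicans biofilms · Schedule – 24 h biofilm formation, then 48 h compound exposure, 37 °C · Evaluation – percent inhibition of biofilm viability · Technique – 2-h Alamar Blue fluorescence, 535/590 nm excitation/emission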
An asterisk follows results filed as active; x = not tested or not shown. The sample as a whole holds a higher share of hits than the screen did.

SMILES	ROMK mod	Pf gametocyte	Calb biofilm kill
O=C(NNC(=O)c1ccccn1)c1cccc([N+](=O)[O-])c1	0.95	5	10
Cc1ccc(SC[C@H](CC(C)C)N2CCN(C)CCC2=O)cc1	x	15	13
Cc1nc(C/C(=N\N)c2ccc(O)cc2O)cs1	0.36	-5	0
CCCCCn1c2c(c(=N)c3ccccc31)CCC2	-1.4	1	14
CC1Cc2ccccc2N1C(=S)NC(=O)c1cccc(Br)c1 (centres undefined)	10*	6	14
O=C(CN1CC[n+]2c(-c3cccs3)csc21)c1ccc(-c2ccccc2)cc1	-5.6*	32	6
COc1cc(C2CC(=O)Oc3c2c(=O)n(C)c2ccccc32)cc(OC)c1OC (centres undefined)	1.1	-3	12
CCOC(=O)C(C#N)C(c1cccnc1)c1c(C)[nH][nH]c1=O (centres undefined)	x	40*	x
CCOc1ccc2ncc(S(=O)(=O)c3ccccc3)c(N3CCC4(CC3)OCCO4)c2c1	x	11	8
Cc1ccccc1Cn1nc(C)c(NC(=O)/C=C/c2cnn(C)c2C)c1C	0.29	6	12
c1ccc(-c2oc3ncnc(NCCCn4ccnc4)c3c2-c2ccccc2)cc1	-2.7	x	x
CC1=NN(c2nc(-c3ccccc3)cs2)C(=O)C1N=Nc1ccccc1 (centres undefined)	-0.00013	-14	15
O=C(C1CCC1)N1CCN(Cc2ccccc2)CC1	x	-37	x
COc1ccccc1N(Cc1ccccc1)S(=O)(=O)c1cc(C(=O)O)ccc1Cl	0.36	5	5
CCc1ccc(S(=O)(=O)/N=C2\C=CC(=O)c3ccccc32)cc1	x	x	20
CN(CC(=O)Nc1ccc2c(c1)CCC2)CC(=O)Nc1ccccc1Br	-1	39*	6
S=c1nc(C2CCCCC2)[nH]c2ccccc12	3.1*	-6	4
O=C(CNC(=O)C1CCCCC1)OC(C(=O)c1ccccc1)c1ccccc1 (centres undefined)	x	25	x
COc1ccc(S(=O)(=O)Nc2ccc(O)c(Sc3ncn[nH]3)c2)cc1	x	x	9
CNC(=O)CSc1nnc(C(C)C)n1C	0.17	16	10
CCOC(=O)c1c(NS(=O)(=O)Cc2ccccc2)sc2c1CCCC2	3.6*	x	x
O=c1c2ccccc2cnn1-c1nc2ccccc2[nH]1	0.65	47*	15
CN1/C(=C\C(=O)CN2C(=O)NC3(CCCCCC3)C2=O)C(C)(C)c2ccccc21	-2.8*	x	x
Cc1[nH]c2ccccc2c1CN1CCC(CO)(Cc2ccccc2)CC1	-1.5	10	-3
CCc1ccc(N(CC(=O)N2CCOCC2)S(C)(=O)=O)cc1	x	-9	x
SMILES	ROMK mod	Pf gametocyte	Calb biofilm kill
C/C(=N\NC(=O)CN1CCN(c2ccc(F)cc2)CC1)c1ccco1	x	9	x
O=C(Nc1ccc(Cl)cc1)Nc1nnc(-c2ccncc2)s1	x	-15	11
N#Cc1ccccc1CSc1nc(N)cc(N)n1	x	1	x
Cc1cc(Cl)c(S(=O)(=O)NCC2CCCO2)cc1OCC(=O)NC1CCCCC1 (centres undefined)	-0.05	-28	x
CCOC(=O)[C@H]1[C@H]2COc3cc(OC)ccc3[C@@H]2N2C(=O)c3ccc(C)cc3NC(=O)[C@@]12C	x	39*	x
COCc1[nH]nc2c1C(c1ccsc1)C(C#N)=C(N)O2 (centres undefined)	-1.4	-1	x
O=C(O)c1ccc(NC(=O)c2ccccc2NC(=O)c2cccc(Br)c2)cc1	x	3	x
Cc1cccc(C(=O)NC(=S)NNC(=O)c2ccc(Cl)cc2)c1	5.3*	x	11
O=C1/C(=C/c2ccncc2)CCC/C1=C\c1ccncc1	-3.3*	-2	-8
COC(=O)C1=C(C)N=C2SC(C#N)=C(N)N2C1c1ccc(OC)cc1 (centres undefined)	0.0042	x	x
O=C(/C=C/c1ccccc1)NC1CCS(=O)(=O)C1 (centres undefined)	-1.3	63*	21
S=c1nc(-c2ccccc2)[nH]n1-c1ccccc1	6.1*	x	x
COc1ccc(Br)cc1CN(C)CC(=O)NCCc1ccccc1	-0.81	7	16
COc1ccc(S(=O)(=O)Nc2cc(Sc3ncn[nH]3)c(O)c3ccccc23)cc1	-6.3*	x	x
COc1cccc(-n2nnnc2SCC(=O)Nc2ccc(OC)cc2OC)c1	x	0	x
CCOc1cc(CN2CCC(CO)(Cc3cccc(C(F)(F)F)c3)CC2)ccc1OC	-1.8	7	11
COc1ccc(OC)c(NC(=S)N2CCC(C(O)(c3ccccc3)c3ccccc3)CC2)c1	0.11	57*	-9
O=C(Nc1ncc(Cc2ccccc2)s1)C1=NCCN1	-0.28	38*	16
CC1(C)C(=O)CC[C@]2(C)C3C(=O)C=C4[C@H]5C[C@@](C)(C(=O)O)CC[C@]5(C)CC[C@]4(C)[C@]3(C)CC[C@@H]12 (some centres undefined)	x	x	20
Cc1nn(-c2ccccc2)c(Cl)c1C(=O)NCC(C)C	x	-6	x
Cc1cc(C(=O)N/N=C/c2ccccc2Br)no1	3.1*	11	x
CC1Cc2ccccc2N1C(=S)NC(=O)c1ccc(Cl)cc1Cl (centres undefined)	7.8*	-23	19
COc1cc(CNCCN2CCOCC2)ccc1OCc1cccc(Cl)c1	-1.1	x	x
O=C(c1ccco1)N1CCN(S(=O)(=O)c2ccccc2[N+](=O)[O-])CC1	0.85	-16	14
Cc1cccc(OCCn2c(=O)oc3ccc(C)cc32)c1	-2.3	-2	23
SMILES	ROMK mod	Pf gametocyte	Calb biofilm kill
COc1cc(C)ccc1S(=O)(=O)N1CCCCCC1	0.69	5	26
O=Cc1c(NCc2ccccc2Cl)c2ccccc2[nH]c1=O	x	-20	x
Cc1c(N=C2NC(=O)C(CC(=O)Nc3ccc(Cl)cc3)S2)c(=O)n(-c2ccccc2)n1C (centres undefined)	x	4	x
CC(C)(C)c1ccc(C(=O)NC(=S)NNC(=O)c2cccs2)cc1	9.1*	7	21
Cc1cc(C)c(C2=CC(=O)C[C@H](c3ccc4c(c3)OCO4)C2)c(C)c1	x	-34	x
CCOC(=O)C(=O)N1CCN(c2nc(-c3ccc(Cl)cc3)cs2)CC1	x	-9	x
Cc1ccc(N2C(=O)N(c3ccc(C)cc3)C3CS(=O)(=O)CC32)cc1 (centres undefined)	1.2	23	13
Oc1c(Br)cc2oc3c(c2c1CNCc1ccccc1)CCCC3	2.9*	x	x
CCOc1ccc(NC(=O)CCC(=O)c2ccc(F)cc2)cc1	x	8	x
CCOC(=O)C1CCN(C(c2cc3ccc(C)c(C)c3[nH]c2=O)c2nnnn2C2CCCCC2)CC1 (centres undefined)	-2.5*	-14	x
COc1ccccc1NC(=O)CSc1nnc(CSc2nc(C)cc(C)n2)o1	0.46	24	5
COc1ccc(NC(=O)CSc2ncnc3c2cnn3Cc2ccccc2)cc1OC	-0.0099	-16	x
Cc1sc2nc(SCC(=O)N(C)C)[nH]c(=O)c2c1C	-0.039	19	x
Cc1c(OCC(=O)C(C)(C)C)ccc2c(-c3ccccc3)cc(=O)oc12	x	4	x
